Laboratory results published in ChEMBL document CHEMBL4304751, “Discovery of Novel Pyrido-pyridazinone Derivatives as FER Tyrosine Kinase Inhibitors with Antitumor Activity” (ACS Med Chem Lett, 2019).
≈ marks a conversion by molar mass, not a printed value. Blank lines part the entries; values can stand above or below the compound they belong to.

What was measured:
[1] = target: T1, Tyrosine-protein kinase Fer (Homo sapiens, UniProt P16591); experiment: Inhibition of recombinant N-terminal His-tagged human FER (SH2 domain to C-terminal) expressed in Escherichia coli assessed as decrease in FL-Peptide22 substrate phosphorylation incubated for 90 mins
Target sequence in this assay (P16591 whole entry, the tested form may be a part): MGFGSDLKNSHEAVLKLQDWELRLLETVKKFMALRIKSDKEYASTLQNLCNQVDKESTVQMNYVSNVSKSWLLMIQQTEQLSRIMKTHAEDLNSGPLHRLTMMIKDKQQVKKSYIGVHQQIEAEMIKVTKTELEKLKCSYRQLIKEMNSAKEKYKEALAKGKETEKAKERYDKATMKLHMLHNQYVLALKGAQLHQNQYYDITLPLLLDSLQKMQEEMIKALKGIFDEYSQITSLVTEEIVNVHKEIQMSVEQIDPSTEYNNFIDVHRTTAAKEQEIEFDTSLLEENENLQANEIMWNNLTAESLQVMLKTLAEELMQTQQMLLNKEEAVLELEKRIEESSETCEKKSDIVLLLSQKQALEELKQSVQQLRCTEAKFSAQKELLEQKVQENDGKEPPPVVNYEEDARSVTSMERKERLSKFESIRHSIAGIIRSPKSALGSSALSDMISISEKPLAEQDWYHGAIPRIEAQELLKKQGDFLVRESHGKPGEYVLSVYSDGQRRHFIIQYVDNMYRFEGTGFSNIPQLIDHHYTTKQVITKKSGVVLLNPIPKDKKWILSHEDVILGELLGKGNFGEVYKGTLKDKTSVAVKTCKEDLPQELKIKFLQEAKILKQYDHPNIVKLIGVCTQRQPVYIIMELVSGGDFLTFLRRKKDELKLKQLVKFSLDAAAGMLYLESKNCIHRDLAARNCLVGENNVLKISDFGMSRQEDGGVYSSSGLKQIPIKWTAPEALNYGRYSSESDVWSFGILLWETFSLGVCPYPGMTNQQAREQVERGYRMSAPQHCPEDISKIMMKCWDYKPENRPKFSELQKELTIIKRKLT

[2] = target: CDK2/Cyclin A2 (Homo sapiens) (UniProt P24941+P20248); experiment: Inhibition of recombinant human full length N-terminal GST-tagged CDK2 (1 to 298 residues)/GST-tagged CyclinA2 (1 to 432 residues) expressed in baculovirus expression system assessed as decrease in fluorescence labelled modified histone H1 phosphorylation at 200 nM by off-chip mobility shift assay relative to control
[3] = target: High affinity nerve growth factor receptor (Homo sapiens) (UniProt P04629); experiment: Inhibition of recombinant N-terminal GST-fusion protein tagged human TRKA cytoplasmic domain (436 to 790 residues) expressed in baculovirus expression system assessed as decrease in fluorescence labelled CSKtide phosphorylation at 200 nM by off-chip mobility shift assay relative to control
[4] = target: Serine/threonine-protein kinase Chk2 (Homo sapiens) (UniProt O96017); experiment: Inhibition of recombinant N-terminal GST-fusion protein tagged human full length CHK2 (1 to 543 residues) expressed in baculovirus expression system assessed as decrease in fluorescence labelled CHKtide phosphorylation at 200 nM by off-chip mobility shift assay relative to control
[5] = target: Macrophage colony-stimulating factor 1 receptor (Homo sapiens) (UniProt P07333); experiment: Inhibition of recombinant N-terminal GST-fusion protein tagged human FMS cytoplasmic domain (538 to 972 residues) expressed in baculovirus expression system assessed as decrease in fluorescence labelled Srctide phosphorylation at 200 nM by off-chip mobility shift assay relative to control
[6] = target: Tyrosine-protein kinase SYK (Homo sapiens) (UniProt P43405); experiment: Inhibition of recombinant N-terminal GST-fusion protein tagged human full length SYK (1 to 635 residues) expressed in baculovirus expression system assessed as decrease in fluorescence labelled Blk/Lyntide phosphorylation at 200 nM by off-chip mobility shift assay relative to control
Mus musculus = experiment: Unbound plasma concentration in BALB/cAnNCrlCrlj mouse at 10 mg/kg, po administered via gavage after 24 hrs by non-compartmental analysis; assay type: ADME, organism-based; details: in vivo
Outline: (§1)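 Mouse pharmacokinetics: compound given orally at 10 mg/kg. Unbound plasma concentration is reported as a mean value after oral dosing.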

[7] = target: ALK tyrosine kinase receptor (Homo sapiens) (UniProt Q9UM73); experiment: Inhibition of recombinant N-terminal GST-fusion protein tagged human ALK cytoplasmic domain (1058 to 1620 residues) expressed in baculovirus expression system assessed as decrease in fluorescence labelled Srctide phosphorylation at 200 nM by off-chip mobility shift assay relative to control
[8] = target: Protein-tyrosine kinase 2-beta (Homo sapiens) (UniProt Q14289); experiment: Inhibition of recombinant N-terminal GST-fusion protein tagged human full length PYK2 (1 to 967 residues) expressed in baculovirus expression system assessed as decrease in fluorescence labelled Blk/Lyntide phosphorylation at 200 nM by off-chip mobility shift assay relative to control
[9] = target: T1, Tyrosine-protein kinase Fer
Target sequence in this assay (P16591 whole entry, looked up, the tested form may be a part): as the sequence (P16591 whole entry, the tested form may be a part) above

[10] = target: T1, Tyrosine-protein kinase Fer; experiment: Inhibition of recombinant N-terminal GST-tagged human full length FER (1 to 822 residues) expressed in baculovirus expression system decrease in fluorescence labelled Srctide phosphorylation at 200 nM by off-chip mobility shift assay relative to control
Target sequence in this assay (P16591 whole entry, looked up, the tested form may be a part): as the sequence (P16591 whole entry, the tested form may be a part) above

[11] = target: Mitogen-activated protein kinase kinase kinase 9 (Homo sapiens) (UniProt P80192); experiment: Inhibition of recombinant N-terminal GST-fusion protein tagged human MLK1 catalytic domain (110 to 422 residues) expressed in baculovirus expression system assessed as decrease in GST-labelled MAP2K7 phosphorylation at 200 nM by HRP-labelled anti-rabbit antibody based ELISA method relative to control
[12] = Effective permeability of compound at 5 uM after 24 hrs at pH 7.4 by LC/MS/MS based PAMPA assay; assay type: ADME; details: read-out: Peff
[13] = Oral bioavailability in BALB/cAnNCrlCrlj mouse at 10 mg/kg administered via gavage after 24 hrs; assay type: ADME, organism-based; details: in vivo; outline: as §1
[14] = Metabolic stability in mouse liver microsomes assessed as parent compound remaining at 1 uM after 30 mins relative to control; assay type: ADME, Microsome; details: read-out: Stability
Outline: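 Test compound at 1.0 μM incubated 30 min with mouse liver microsomes (1.0 mg/mL protein). The fraction of parent remaining is reported.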

[15] = target: Mast/stem cell growth factor receptor Kit (Homo sapiens) (UniProt P10721); experiment: Inhibition of recombinant N-terminal GST-fusion protein tagged human KIT cytoplasmic domain (544 to 976 residues) expressed in baculovirus expression system assessed as decrease in fluorescence labelled Srctide phosphorylation at 200 nM by off-chip mobility shift assay relative to control
[16] = target: Tyrosine-protein kinase Fes/Fps (Homo sapiens) (UniProt P07332); experiment: Inhibition of recombinant N-terminal GST fusion protein tagged human full length FES (1 to 413/416 to 822 residues) expressed in baculovirus expression system assessed as decrease in fluorescence labelled Srctide phosphorylation at 200 nM by off-chip mobility shift assay relative to control
[17] = Protein binding in BALB/c mouse serum at 10 ug/mL incubated for 4 hrs under shaking condition by LC/MS/MS analysis; assay type: ADME, cell-free; details: read-out: PPB
Outline: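 Binding determined using serum samples from BALB/c mice.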

[18] = Solubility in buffer at pH 6.8; assay type: physicochemical
Outline: (§2)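 Solubility expressed as μg/mL, measured in pH 6.8 buffer and in FaSSIF.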

[19] = Total plasma clearance in BALB/cAnNCrlCrlj mouse at 1 mg/kg, iv after 24 hrs; assay type: ADME, organism-based
Outline: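 Clearance measured after a single intravenous dose of 1 mg/kg in mice.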

BaF3 = experiment: Antitumor activity against mouse BA/F3 cells expressing myc/His-tagged ETV6-FER kinase domain (452 to 821 residues) allografted in BALB/cAJcl nu/nu mouse assessed as decrease in tumor volume administered orally once per day for 4 days starting from 6 days after tumor cell implantation and measured during compound dosing; assay type: functional, cell-based
[20] = target: Mitogen-activated protein kinase kinase kinase kinase 4 (Homo sapiens) (UniProt O95819); experiment: Inhibition of recombinant N-terminal GST-fusion protein tagged human HGK catalytic domain (1 to 328 residues) expressed in baculovirus expression system assessed as decrease in fluorescence labelled Moesin-derived phosphorylation at 200 nM by off-chip mobility shift assay relative to control
[21] = Cmax in BALB/cAnNCrlCrlj mouse at 10 mg/kg, po administered via gavage after 24 hrs; assay type: ADME, organism-based; design: dose 10 mg/kg, route oral; details: in vivo; outline: as §1
[22] = target: T2, Testis-specific serine/threonine-protein kinase 1 (Homo sapiens) (UniProt Q9BXA7); experiment: Inhibition of recombinant N-terminal GST fusion protein tagged human full length TSSK1 (1 to 367 residues) expressed in baculovirus expression system assessed as decrease in fluorescence labelled GS peptide phosphorylation at 200 nM by off-chip mobility shift assay relative to control
T2 sequence (whole entry): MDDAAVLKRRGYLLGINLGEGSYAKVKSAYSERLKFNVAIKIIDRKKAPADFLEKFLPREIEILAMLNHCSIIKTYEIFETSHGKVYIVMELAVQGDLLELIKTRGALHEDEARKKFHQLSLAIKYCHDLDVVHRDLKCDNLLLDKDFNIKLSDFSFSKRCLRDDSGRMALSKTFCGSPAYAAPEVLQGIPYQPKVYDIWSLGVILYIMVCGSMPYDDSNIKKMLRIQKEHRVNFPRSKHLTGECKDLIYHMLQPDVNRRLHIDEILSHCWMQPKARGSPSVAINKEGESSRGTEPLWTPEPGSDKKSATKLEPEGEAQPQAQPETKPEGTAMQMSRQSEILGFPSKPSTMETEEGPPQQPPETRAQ

[23] = Solubility in FaSSIF; assay type: physicochemical; outline: as §2
[24] = target: Receptor-type tyrosine-protein kinase FLT3 (Homo sapiens) (UniProt P36888); experiment: Inhibition of recombinant N-terminal GST-fusion protein tagged human FLT3 cytoplasmic domain (564 to 993 residues) expressed in baculovirus expression system assessed as decrease in fluorescence labelled Srctide phosphorylation at 200 nM by off-chip mobility shift assay relative to control
[25] = target: T3, Interleukin-1 receptor-associated kinase 4 (Homo sapiens) (UniProt Q9NWZ3); experiment: Inhibition of recombinant N-terminal GST-fusion protein tagged human full length IRAK4 (1 to 460 residues) expressed in baculovirus expression system assessed as decrease in fluorescence labelled IRAK1 phosphorylation at 200 nM by off-chip mobility shift assay relative to control
T3 sequence (whole entry): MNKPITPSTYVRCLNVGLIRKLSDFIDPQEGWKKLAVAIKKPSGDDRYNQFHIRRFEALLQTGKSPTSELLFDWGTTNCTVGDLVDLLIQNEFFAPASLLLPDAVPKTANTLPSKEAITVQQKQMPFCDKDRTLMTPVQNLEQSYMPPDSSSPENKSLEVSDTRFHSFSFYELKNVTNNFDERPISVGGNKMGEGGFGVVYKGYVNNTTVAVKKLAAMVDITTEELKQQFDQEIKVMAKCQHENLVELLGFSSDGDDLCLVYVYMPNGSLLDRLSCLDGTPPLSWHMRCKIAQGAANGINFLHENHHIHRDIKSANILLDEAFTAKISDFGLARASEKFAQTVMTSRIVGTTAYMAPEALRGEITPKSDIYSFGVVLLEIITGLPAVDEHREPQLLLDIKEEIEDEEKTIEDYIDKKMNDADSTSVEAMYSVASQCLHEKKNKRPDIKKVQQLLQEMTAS

[26] = AUC in BALB/cAnNCrlCrlj mouse at 10 mg/kg, po administered via gavage after 24 hrs; assay type: ADME, organism-based; design: time < 24 hr, dose 10 mg/kg, route oral; details: in vivo; outline: as §1
[27] = Growth inhibition of mouse mock transfected BA/F3 cells assessed as decrease in cell viability after 3 days by luminescence based CellTiter-Glo assay; design: species or system BaF3
Outline: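 Ba/F3 growth inhibition run as quadruplicate experiments. GI50 fitted with 95% confidence intervals.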

[28] = Toxicity in BALB/cAJcl nu/nu mouse allografted with mouse BA/F3 cells expressing myc/His-tagged ETV6-FER kinase domain (452 to 821 residues) assessed as change in body weight loss at 12.5 to 100 mg/kg, po administered once per day for 4 days starting from 6 days after tumor cell implantation and measured during compound dosing; assay type: organism-based; details: in vivo
[29] = target: Proto-oncogene tyrosine-protein kinase ROS (Homo sapiens) (UniProt P08922); experiment: Inhibition of recombinant N-terminal GST-fusion protein tagged human ROS1 cytoplasmic domain (1883 to 2347 residues) expressed in baculovirus expression system assessed as decrease in fluorescence labelled IRS1 phosphorylation at 200 nM by off-chip mobility shift assay relative to control
Proto-oncogene tyrosine-protein kinase ROS (Homo sapiens), sequence (P08922 whole entry, the tested form may be a part): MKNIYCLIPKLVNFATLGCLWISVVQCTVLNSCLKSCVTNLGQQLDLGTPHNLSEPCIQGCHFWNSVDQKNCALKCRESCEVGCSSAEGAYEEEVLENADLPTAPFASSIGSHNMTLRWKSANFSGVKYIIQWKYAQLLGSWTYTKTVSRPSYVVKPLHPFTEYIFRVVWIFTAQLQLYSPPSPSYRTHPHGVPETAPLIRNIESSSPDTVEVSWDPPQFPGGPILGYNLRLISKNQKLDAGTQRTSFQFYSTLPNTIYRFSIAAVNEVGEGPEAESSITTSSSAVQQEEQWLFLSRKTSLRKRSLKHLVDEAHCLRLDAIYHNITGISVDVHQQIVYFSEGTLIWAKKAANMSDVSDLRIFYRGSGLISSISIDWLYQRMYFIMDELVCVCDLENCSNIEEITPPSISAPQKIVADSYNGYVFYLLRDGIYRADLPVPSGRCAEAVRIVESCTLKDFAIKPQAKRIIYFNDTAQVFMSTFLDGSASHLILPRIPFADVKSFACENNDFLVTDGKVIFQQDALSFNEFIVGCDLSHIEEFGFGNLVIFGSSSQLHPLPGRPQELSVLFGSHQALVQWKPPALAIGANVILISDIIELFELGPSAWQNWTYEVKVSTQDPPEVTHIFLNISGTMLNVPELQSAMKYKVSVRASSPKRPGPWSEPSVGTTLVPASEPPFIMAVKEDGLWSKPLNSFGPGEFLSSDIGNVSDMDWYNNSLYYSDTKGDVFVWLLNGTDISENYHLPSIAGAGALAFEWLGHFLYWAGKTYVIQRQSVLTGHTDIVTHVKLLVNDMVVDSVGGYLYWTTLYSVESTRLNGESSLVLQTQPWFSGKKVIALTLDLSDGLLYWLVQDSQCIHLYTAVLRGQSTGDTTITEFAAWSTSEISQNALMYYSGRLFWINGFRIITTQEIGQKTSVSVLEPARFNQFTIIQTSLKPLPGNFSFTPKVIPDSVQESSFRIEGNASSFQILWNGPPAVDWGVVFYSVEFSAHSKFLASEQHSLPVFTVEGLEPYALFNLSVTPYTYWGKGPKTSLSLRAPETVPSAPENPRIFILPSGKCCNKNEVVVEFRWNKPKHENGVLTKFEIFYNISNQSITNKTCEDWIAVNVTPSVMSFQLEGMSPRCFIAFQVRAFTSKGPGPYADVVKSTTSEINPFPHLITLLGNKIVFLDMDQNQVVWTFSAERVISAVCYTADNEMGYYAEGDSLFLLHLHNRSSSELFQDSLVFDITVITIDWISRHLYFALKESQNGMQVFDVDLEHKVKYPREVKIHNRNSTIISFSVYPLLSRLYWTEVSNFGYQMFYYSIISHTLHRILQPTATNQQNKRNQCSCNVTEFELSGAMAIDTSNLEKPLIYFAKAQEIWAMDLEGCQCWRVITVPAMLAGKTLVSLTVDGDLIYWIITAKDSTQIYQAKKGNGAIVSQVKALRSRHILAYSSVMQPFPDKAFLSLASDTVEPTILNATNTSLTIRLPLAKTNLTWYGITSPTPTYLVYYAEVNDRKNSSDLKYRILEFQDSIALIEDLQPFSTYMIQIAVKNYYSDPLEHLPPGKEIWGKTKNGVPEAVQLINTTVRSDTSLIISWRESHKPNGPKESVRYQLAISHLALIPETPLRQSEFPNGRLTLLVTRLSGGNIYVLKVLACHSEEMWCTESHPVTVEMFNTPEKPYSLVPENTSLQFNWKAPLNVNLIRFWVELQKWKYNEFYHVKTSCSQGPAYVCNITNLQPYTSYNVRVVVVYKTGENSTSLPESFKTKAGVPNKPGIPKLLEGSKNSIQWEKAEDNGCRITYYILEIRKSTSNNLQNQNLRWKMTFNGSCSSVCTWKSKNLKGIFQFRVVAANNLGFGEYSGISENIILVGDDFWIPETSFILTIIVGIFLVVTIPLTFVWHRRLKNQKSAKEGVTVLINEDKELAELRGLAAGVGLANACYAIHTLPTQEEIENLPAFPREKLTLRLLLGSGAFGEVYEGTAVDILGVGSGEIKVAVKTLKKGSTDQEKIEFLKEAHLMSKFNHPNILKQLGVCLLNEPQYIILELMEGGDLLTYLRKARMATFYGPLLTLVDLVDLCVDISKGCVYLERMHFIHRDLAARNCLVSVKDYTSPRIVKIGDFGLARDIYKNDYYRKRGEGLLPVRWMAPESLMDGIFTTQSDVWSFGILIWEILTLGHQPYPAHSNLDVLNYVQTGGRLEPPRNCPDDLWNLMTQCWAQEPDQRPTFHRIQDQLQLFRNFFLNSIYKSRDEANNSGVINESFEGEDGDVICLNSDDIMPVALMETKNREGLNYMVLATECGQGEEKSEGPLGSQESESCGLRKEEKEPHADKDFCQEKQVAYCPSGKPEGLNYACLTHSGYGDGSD

Receptor-type tyrosine-protein kinase FLT3 (Homo sapiens), sequence (P36888 whole entry, the tested form may be a part): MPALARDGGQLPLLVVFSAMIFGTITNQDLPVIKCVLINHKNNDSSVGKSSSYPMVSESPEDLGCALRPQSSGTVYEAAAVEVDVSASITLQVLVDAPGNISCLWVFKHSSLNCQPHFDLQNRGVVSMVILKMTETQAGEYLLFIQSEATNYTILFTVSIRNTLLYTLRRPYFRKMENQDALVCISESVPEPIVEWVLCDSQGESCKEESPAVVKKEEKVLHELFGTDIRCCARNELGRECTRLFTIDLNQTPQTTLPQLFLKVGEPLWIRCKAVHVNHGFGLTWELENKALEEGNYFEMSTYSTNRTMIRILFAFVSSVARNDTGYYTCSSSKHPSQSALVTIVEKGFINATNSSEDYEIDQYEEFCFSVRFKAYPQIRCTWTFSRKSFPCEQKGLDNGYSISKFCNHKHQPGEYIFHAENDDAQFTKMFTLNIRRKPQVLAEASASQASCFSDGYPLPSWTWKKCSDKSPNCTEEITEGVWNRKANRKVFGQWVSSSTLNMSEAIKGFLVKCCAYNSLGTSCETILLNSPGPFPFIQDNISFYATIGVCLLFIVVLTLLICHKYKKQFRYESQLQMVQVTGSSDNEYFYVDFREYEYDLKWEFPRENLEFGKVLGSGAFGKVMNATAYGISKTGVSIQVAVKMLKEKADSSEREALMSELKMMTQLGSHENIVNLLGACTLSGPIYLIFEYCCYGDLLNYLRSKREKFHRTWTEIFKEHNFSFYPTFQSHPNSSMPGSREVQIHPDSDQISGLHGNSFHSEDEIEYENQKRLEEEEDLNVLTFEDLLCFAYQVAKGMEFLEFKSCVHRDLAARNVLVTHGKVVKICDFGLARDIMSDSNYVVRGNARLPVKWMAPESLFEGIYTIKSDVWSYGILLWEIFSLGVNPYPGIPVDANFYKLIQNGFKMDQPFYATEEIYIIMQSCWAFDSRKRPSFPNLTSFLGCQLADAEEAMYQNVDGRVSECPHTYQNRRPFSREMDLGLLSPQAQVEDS
High affinity nerve growth factor receptor (Homo sapiens), sequence (P04629 33-796 limits assumed): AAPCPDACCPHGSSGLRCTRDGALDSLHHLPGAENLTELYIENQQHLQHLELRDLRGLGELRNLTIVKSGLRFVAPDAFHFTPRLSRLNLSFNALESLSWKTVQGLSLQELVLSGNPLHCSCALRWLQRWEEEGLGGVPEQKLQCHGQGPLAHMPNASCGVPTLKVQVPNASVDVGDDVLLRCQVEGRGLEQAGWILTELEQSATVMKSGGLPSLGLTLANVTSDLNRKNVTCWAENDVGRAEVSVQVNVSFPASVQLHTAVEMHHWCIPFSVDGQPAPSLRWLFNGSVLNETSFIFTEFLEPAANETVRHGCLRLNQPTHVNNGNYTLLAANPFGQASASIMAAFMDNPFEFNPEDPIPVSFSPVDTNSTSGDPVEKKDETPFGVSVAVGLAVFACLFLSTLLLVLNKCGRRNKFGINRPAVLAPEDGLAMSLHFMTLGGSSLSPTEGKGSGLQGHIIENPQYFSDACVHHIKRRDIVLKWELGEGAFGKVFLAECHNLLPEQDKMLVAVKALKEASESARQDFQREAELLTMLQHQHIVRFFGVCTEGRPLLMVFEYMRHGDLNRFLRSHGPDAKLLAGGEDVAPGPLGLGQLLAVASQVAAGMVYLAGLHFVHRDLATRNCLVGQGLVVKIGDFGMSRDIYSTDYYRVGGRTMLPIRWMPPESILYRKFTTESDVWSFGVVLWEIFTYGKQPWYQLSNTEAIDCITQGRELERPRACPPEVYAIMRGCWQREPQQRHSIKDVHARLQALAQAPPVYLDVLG

Structure (SMILES): N#Cc1cc(C(N)=O)c(N)nc1N[C@@H]1CCCC[C@@H]1N
- IC50 [1]: > 4 µM

Structure (SMILES): Cc1cccc(Nc2nc(N[C@@H]3CCCC[C@@H]3N)c(C#N)c3cn[nH]c(=O)c23)c1
- inhibition [2]: > 90%
- inhibition [3]: > 90%
- inhibition [4]: > 90%
- inhibition [5]: > 90%
- inhibition [6]: > 90%
- Cp(f) (Mus musculus): 3.1 nM
- inhibition [7]: > 90%
- inhibition [8]: > 90%
- GI50 [9]: 0.0019 µM
- inhibition [10]: > 90%
- inhibition [11]: > 90%
- Papp at 24 h, 5 µM [12]: > 50 ×10⁻⁶ cm/s
- bioavailability [13]: 34%
- IC50 [1]: 0.00049 µM
- remaining at 0.5 h, 1 µM [14]: 96%
- inhibition [15]: > 90%
- inhibition [16]: > 90%
- fraction unbound at 4 h, 10 ug/mL [17]: 0.01
- solubility [18]: 0.9 µg/mL (≈ 2.31 µM)
- clearance [19]: 12 mL/min/kg
- Activity (BaF3): Dose-dependent effect
- inhibition [20]: > 90%
- Cmax [21]: 360 ng/mL
- inhibition [22]: > 90%
- solubility [23]: 2.1 µg/mL (≈ 5.39 µM)
- inhibition [24]: > 90%
- inhibition [25]: > 90%
- AUC at 24 h [26]: 4800 ng·h/mL
- GI50 at 72 h [27]: 0.22 µM
- Activity [28]: Non-Toxic
- inhibition [29]: > 90%

Structure (SMILES): Cc1cccc(Nc2ccc(C#N)c(N[C@@H]3CCCC[C@@H]3N)n2)c1
- IC50 [1]: > 4 µM

Structure (SMILES): Cc1cccc(Nc2nc(NC3CCCCC3N)cc3cn[nH]c(=O)c23)c1 (racemic)
- GI50 at 72 h [27]: 1.5 µM

Structure (SMILES): Cc1cccc(Nc2nc(NC3CCCCC3N)cc3cc[nH]c(=O)c23)c1 (racemic)
- GI50 at 72 h [27]: 1.92 µM

Structure (SMILES): Cc1cccc(Nc2nc(NC3CCCCC3N)cc3c2C(=O)NCC3)c1 (racemic)
- GI50 at 72 h [27]: 4.3 µM

Structure (SMILES): Cc1cccc(Nc2nc(NC3CCCCC3N)c(Cl)c3cn[nH]c(=O)c23)c1 (racemic)
- GI50 at 72 h [27]: 1.5 µM

Structure (SMILES): Cc1cccc(Nc2nc(N[C@@H]3CCCC[C@@H]3N)c(C#N)cc2C(N)=O)c1
- Papp at 24 h, 5 µM [12]: 16 ×10⁻⁶ cm/s
- bioavailability [13]: 17%
- remaining at 0.5 h, 1 µM [14]: 100%
- fraction unbound at 4 h, 10 ug/mL [17]: 0.01
- solubility [18]: 35 µg/mL (≈ 96 µM)
- clearance [19]: 12 mL/min/kg
- Cmax [21]: 420 ng/mL
- solubility [23]: 49 µg/mL (≈ 134 µM)
- AUC at 24 h [26]: 2400 ng·h/mL

Continued, in another order:

- IC50 [1]: > 1.3 µM
Structure (SMILES): Cc1cccc(-n2c(=O)[nH]c3cc(C#N)c(N[C@@H]4CCCC[C@@H]4N)nc32)c1

- GI50 [9]: > 4 µM
- IC50 [1]: > 4 µM
Structure (SMILES): N#Cc1cc2c(N)nn(Cc3ccccc3)c2nc1NC1CCCCC1N (racemic)
- GI50 at 72 h [27]: > 5 µM

- IC50 [1]: > 4 µM
Structure (SMILES): Cc1cccc(Cc2nc(N[C@@H]3CCCC[C@@H]3N)c(C#N)cc2C(N)=O)c1
